Source: ChEMBL document CHEMBL5325455, “Daphnanes diterpenes from the latex of Hura crepitans L. and their PKCζ-dependent anti-proliferative activity on colorectal cancer cells” (Bioorg Med Chem, 2023)
Activity calls are given as the source filed them. The rule behind the calls is not given here.

How the values were obtained:
Caco-2 [1] = assay: Effect on phosphorylated MEK at Ser217/221 level in human Caco-2 cells at 1 ug/ml measured after 48 hrs by Western blot analysis; assay type: functional, cell-based; details: dose 1.0 µg/ml
Outline: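 Caco-2 cells (0.25 × 10^6/well) were treated at 1 µg/mL for 48 h, with or without 30 min pretreatment with 2.5 µM CRT0066854. Lysates (30 µg protein) were blotted for pSer217/221-MEK and total MEK, with actin as loading control. Detection was by ECL; n=2, t-test versus DMSO.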

[2] = molecular target: Glycogen synthase kinase-3 beta (Homo sapiens) (UniProt P49841); assay: Inhibition of GSK3beta in human Caco-2 cells assessed as increase in phosphorylation at serine 9 residue at 1 ug/ml preincubated for 30 mins with CRT0066854 hydrochloride followed by compound addition and measured after 48 hrs by Western blot analysis; assay type: cell-based; details: dose 1.0 µg/ml
Chain of Glycogen synthase kinase-3 beta (Homo sapiens) (P49841 whole entry, looked up): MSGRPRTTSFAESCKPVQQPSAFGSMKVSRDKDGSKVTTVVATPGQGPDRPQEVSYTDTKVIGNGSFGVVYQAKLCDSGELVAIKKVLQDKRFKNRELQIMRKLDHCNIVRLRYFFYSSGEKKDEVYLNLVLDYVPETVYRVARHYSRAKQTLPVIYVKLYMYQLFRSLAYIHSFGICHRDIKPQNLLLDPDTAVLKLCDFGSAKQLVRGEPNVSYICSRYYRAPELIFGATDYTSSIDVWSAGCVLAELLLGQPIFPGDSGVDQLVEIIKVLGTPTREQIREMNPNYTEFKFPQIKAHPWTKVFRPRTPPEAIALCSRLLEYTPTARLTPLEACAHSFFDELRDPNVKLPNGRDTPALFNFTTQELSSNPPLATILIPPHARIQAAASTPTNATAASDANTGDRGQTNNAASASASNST
Outline: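 Caco-2 cells were pretreated with 2.5 µM CRT0066854 hydrochloride for 30 min, then treated at 1 µg/mL for 48 h. Lysates (30 µg protein) were immunoblotted for pSer9-GSK3β and total GSK3β, with actin loading control and ECL detection; n=2.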

[3] = Cytostatic activity against human Colorectal epithelial cells isolated from patient with well-differentiated colonic adenocarcinoma and undergone nine courses of chemotherapy cultured as organoids assessed as inhibition of cell growth at 0.1 ug/ml incubated for 48 hrs by CellTiter-Glo luminescence assay relative to control; assay type: functional
Outline: (§1)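 Primary colonic epithelial cells (3 control and 2 CRC patients) were expanded as organoids or spheroids in Matrigel with EGF/noggin/Wnt3a/R-spondin medium. Single cells were seeded at 2500/well and allowed 48 h to form colonoids, then exposed for 48 h at 0.01, 0.1 or 1 µg/mL, with 5FdU at 1 µg/mL as positive control. Viability was read by CellTiter-Glo luminescence versus DMSO or medium control.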

[4] = test system: Colorectal epithelial cell; assay: Cytostatic activity against human Colorectal epithelial cells isolated from patient with well-differentiated colonic adenocarcinoma and undergone nine courses of chemotherapy cultured as organoids at 1 ug/ml incubated for 48 hrs by CellTiter-Glo luminescence assay; assay type: functional, cell-based; details: dose 1.0 µg/ml; outline: as §1
Caco-2 [5] = assay: Induction of morphological changes in human Caco-2 cells assessed as cellular aggregates formation at 0.125 ug/ml incubated for 48 hrs by Hoechst 3342 and phalloidin staining based confocal microscopic analysis; assay type: functional, cell-based; details: dose 0.125 µg/ml
Outline: (§2)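 Caco-2 cells (40 000/well) were exposed for 48 h, then fixed in 3.7% PFA and permeabilised with Triton X100/BSA. Actin was stained with phalloidin and nuclei with Hoechst 3342, and cells were viewed by confocal microscopy.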

Caco-2 [6] = assay: Upregulation of AKT protein expression in human Caco-2 cells at 1 ug/ml incubated for 48 hrs by Western blot analysis; assay type: functional, cell-based; details: dose 1.0 µg/ml
Outline: (§3)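 Caco-2 cells (0.25 × 10^6/well) were treated at 1 µg/mL for 48 h and lysed in pH 7.4 Tris/NaCl/Triton/EDTA buffer with protease and phosphatase inhibitors. 30 µg protein was run per lane on 4–15% gels and blotted for pSer9-GSK3β, total GSK3β, pSer473-Akt, total Akt and β-catenin, with actin as loading control. Detection was by ECL; n=2, t-test versus DMSO.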

Caco-2 [7] = assay: Induction of morphological changes in human Caco-2 cells assessed as cellular aggregation at 1 ug/ml preincubated for 15 mins with PKCalpha inhibitor, Go6976 followed by compound addition and measured after 48 hrs by immunostaining based confocal microscopic analysis; assay type: functional, cell-based; details: dose 1.0 µg/ml
Outline: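 Caco-2 cells were given 0.2 µM Gö6976 for 15 min before compound at 1 µg/mL for 48 h. PKCα was immunostained, nuclei and cytoskeleton were labelled, and cells were imaged by confocal microscopy (20X objective) in duplicate from one experiment.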

[8] = molecular target: Glycogen synthase kinase-3 beta (Homo sapiens) (UniProt P49841); assay: Inhibition of GSK3beta in human Caco-2 cells assessed as increase in phosphorylation at serine 9 residue at 1 ug/ml incubated for 48 hrs by Western blot analysis; assay type: cell-based; details: dose 1.0 µg/ml; outline: as §3
Caco-2 [9] = assay: Induction of morphological changes in human Caco-2 cells at 1 ug/ml preincubated for 30 mins with CRT0066854 hydrochloride followed by compound addition and measured after 48 hrs by Hoechst 3342 and phalloidin staining based confocal microscopic analysis; assay type: functional, cell-based; details: dose 1.0 µg/ml
Outline: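 CRT0066854 hydrochloride (2.5 µM) was added to Caco-2 cells 30 min before compound at 1 µg/mL. After 48 h, nuclei and actin cytoskeleton were labelled and confocal views taken with a 20X objective; duplicates from one experiment.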

Caco-2 [10] = assay: Induction of morphological changes in human Caco-2 cells assessed as densification of cytoskeleton at 1 ug/ml incubated for 48 hrs by Hoechst 3342 and phalloidin staining based confocal microscopic analysis; assay type: functional, cell-based; details: dose 1.0 µg/ml; outline: as §2
Caco-2 [11] = assay: Effect on beta-catenin protein expression in human Caco-2 cells at 1 ug/ml incubated for 48 hrs by Western blot analysis; assay type: functional, cell-based; details: dose 1.0 µg/ml; outline: as §3
Caco-2 [12] = assay: Induction of morphological changes in human Caco-2 cells assessed as reorganization of epithelial tissue architecture at 1 ug/ml incubated for 48 hrs by Hoechst 3342 and phalloidin staining based confocal microscopic analysis; assay type: functional, cell-based; details: dose 1.0 µg/ml; outline: as §2
Caco-2 [13] = assay: Cytotoxicity against human Caco-2 cells assessed as cell death; assay type: functional, cell-based
Caco-2 [14] = assay: Cytostatic activity against human Caco-2 cells assessed as inhibition of cell growth at 1 ug/ml preincubated for 15 mins with PKCalpha inhibitor, Go6976 followed by compound addition and measured after 48 hrs by MTS assay; assay type: functional, cell-based; details: dose 1.0 µg/ml
Outline: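 Caco-2 cells (40 000/well) were pretreated with 0.2 µM Gö6976 for 15 min, then given compound at 1 µg/mL for 48 h. MTS absorbance was read at 490 nm and activity calculated relative to DMSO controls; triplicates, 1–3 independent experiments, two-way ANOVA.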

[15] = test system: Colorectal epithelial cell; assay: Cytostatic activity against human Colorectal epithelial cells isolated from left colon of patient with sigmoido-vaginal fistula for diverticulitis cultured as organoids at 1 ug/ml incubated for 48 hrs by CellTiter-Glo luminescence assay; assay type: functional, cell-based; details: dose 1.0 µg/ml; outline: as §1
[16] = test system: Colorectal epithelial cell; assay: Cytostatic activity against human Colorectal epithelial cells isolated from patient with fistulized sigmoiditis cultured as organoids at 1 ug/ml incubated for 48 hrs by CellTiter-Glo luminescence assay; assay type: functional, cell-based; details: dose 1.0 µg/ml; outline: as §1
Caco-2 [17] = assay: Downregulation of PKCalpha expression in human Caco-2 cells at 1 ug/ml incubated for 48 hrs by immunostaining based confocal microscopic analysis; assay type: functional, cell-based; details: dose 1.0 µg/ml
Outline: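 Caco-2 cells were seeded at 40 000/well and treated for 48 h as in the viability assay. They were fixed in 3.7% PFA for 20 min and permeabilised in HBSS/0.5% Triton X100/1% BSA. Anti-PKCζ (1/50) or anti-PKCα (1/200) was applied overnight at 4°C, then Alexa 488 secondary for 45 min. Phalloidin and Hoechst counterstained the cells before confocal imaging; PKCα signal was quantified by immunofluorescence.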

[18] = test system: Colorectal epithelial cell; assay: Cytostatic activity against human Colorectal epithelial cells isolated from left colon of patient with recurrent diverticulitis cultured as organoids at 1 ug/ml incubated for 48 hrs by CellTiter-Glo luminescence assay; assay type: functional, cell-based; details: dose 1.0 µg/ml; outline: as §1
[19] = Cytotoxicity against HIEC-6 cells assessed as inhibition of cell growth at 1 ug/ml incubated for 48 hrs by MTS assay; assay type: toxicity, cell-based; details: human, hiec-6, 48 h, dose 1 µg/ml
Outline: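 HIEC6 cells were grown in OPTIMEM with GlutaMAX, Hepes and 10 ng/mL EGF and seeded at 60 000/well 48 h before dosing. Cells were exposed to 1 µg/mL for 48 h, and viability was read by MTS absorbance at 490 nm versus DMSO; 3 independent experiments, t-test.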

Structure (SMILES)	Activity (Caco-2 [1])	inhibition [2]	inhibition at 0.1 µg/mL [3] [%]	Activity [4]	Activity (Caco-2 [5])	Activity (Caco-2 [6])	Activity (Caco-2 [7])	inhibition [8]	Activity (Caco-2 [9])	Activity (Caco-2 [10])	Activity (Caco-2 [11])	Activity (Caco-2 [12])	Activity (Caco-2 [13])	Activity (Caco-2 [14])	Activity [15]	Activity [16]	Activity (Caco-2 [17])	Activity [18]	Activity [19]
C=C(C)[C@]12C[C@@H](C)[C@@]34O[C@](/C=C/C=C/CCCCCCCCC)(O[C@@H]1[C@@H]3[C@@H]1O[C@]1(CO)[C@@H](O)[C@]1(O)C(=O)C(C)=C[C@H]14)O2	inactive	inactive	40	Active	Active	Active	Active	Active	inactive	Active	inactive	Active	inactive	Active	Active	Active	Active	Active	Non-Toxic
C=C(C)[C@]12C[C@@H](C)[C@@]34O[C@](/C=C/[C@@H]5O[C@H]5CCCCCCCCC)(O[C@@H]1[C@@H]3[C@@H]1O[C@]1(CO)[C@@H](O)[C@]1(O)C(=O)C(C)=C[C@H]14)O2	inactive	inactive	40	Active	Active	Active	Active	Active	inactive	Active	inactive	Active	inactive	Active	Active	Active	Active	Active	Non-Toxic
